Test results as given in ChEMBL document CHEMBL1124702, “Synthesis and pharmacological evaluation of a series of dibenzo[a,d]cycloalkenimines as N-methyl-D-aspartate antagonists” (J Med Chem, 1990).

What was measured:
Glutamate NMDA receptor = experiment: Inhibition of N-methyl-D-aspartate glutamate receptor (NMDA receptor) from homogenized rat brain membrane, using [3H]-MK-801 as a radioligand
Summary of the method: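 Male Sprague-Dawley rat (200-300 g) cortical membranes, washed and preincubated 20 min at 23 °C in 5 mM Tris-HCl pH 7.4. Duplicate aliquots (ca. 0.75 mg protein) incubated 60 min at 23 °C with displacer plus [3H]-(+)-10 added as 100 µL of 50 nM stock. Filter-bound radioactivity counted by liquid scintillation; Ki reported.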

[1] = target: T1, Glutamate NMDA receptor (Rattus norvegicus) (UniProt P35439+Q00959+Q00960+Q00961+Q62645+Q8VHN2+Q9R1M7); experiment: Antagonistic activity against N-methyl-D-aspartate glutamate receptor from rat cortical slice; type: functional
Summary of the method: (§1)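 Greased-gap recording of NMDA-induced population depolarizations in rat cortical slices. An NMDA concentration-response curve was run, then repeated with antagonist present. Apparent Kb = antagonist concentration/(CR-1), with CR taken at the midpoint of the control curve. If the curve flattened, a lower antagonist concentration was tried. Failing that, the threshold concentration giving significant antagonism was used.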

Mus musculus [2] = experiment: Inhibition of N-Methyl-D,L-aspartate induced convulsions in mice following 500 mg/kg i.p.; type: functional; settings: ip, route intraperitoneal
[3] = target: T1, Glutamate NMDA receptor (Rattus norvegicus); experiment: Antagonistic activity against N-methyl-D-aspartate glutamate receptor from rat cortical slice was determined (expt.1); type: functional; summary of the method: as §1
[4] = target: T1, Glutamate NMDA receptor (Rattus norvegicus); experiment: Antagonistic activity against N-methyl-D-aspartate glutamate receptor from rat cortical slice was determined (expt.2); type: functional; summary of the method: as §1
Mus musculus [5] = experiment: Tested for inhibition of convulsions induced by N-Methyl-D,L-aspartate (NMDLA), after sc administration of a dose of […] in mice; type: functional; settings: route subcutaneous
Summary of the method: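 Test drug given iv 15 min before the convulsant. NMDLA given at 500 mg/kg, sc or ip. Separately, NMDA given sc at 400 mg/kg. Anticonvulsant ED50 determined.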

| SMILES | Ki (Glutamate NMDA receptor) [nM] | Kb [1] [nM] | further results |
| --- | --- | --- | --- |
| CC12NC(Cc3ccccc31)c1ccc(Br)cc12 (centres undefined) | 180 | 460 | – |
| CC12NC(Cc3ccc(Cl)cc31)c1ccccc12 (single isomer, unassigned; (-)) | – | 560 | – |
| CN1C2Cc3ccccc3C1(O)c1ccccc1C2 | 290000 | – | – |
| OC12NC(Cc3ccccc31)Cc1ccccc12 | 57000 | – | – |
| COc1ccc2c(c1)C1(C)NC2Cc2ccccc21 (stereo in doubt; 83) | – | 230 | – |
| CC12NC(c3ccccc31)[C@@H](O)c1ccccc12 (stereo in doubt; 120) [listing 1 of 2 here] | – | 280 | – |
| CC12NC(Cc3ccc(Br)cc31)c1ccccc12 (single isomer, unassigned; (+)) [listing 1 of 2 here] | – | 500 | – |
| CC12NC(Cc3ccccc31)Cc1ccc(Cl)cc12 (centres undefined) | 110 | 680 | – |
| CC12NC(Cc3ccccc31)c1cc(O)ccc12 (stereo in doubt; (+)-106) | 23 | – | ED50 (Mus musculus [2]): 0.97 mg/kg |
| NC(=O)CC12NC(O)(Cc3ccccc31)c1ccccc12 (centres undefined) | 6400 | – | – |
| C=CC12NC(Cc3ccccc31)c1ccccc12 (centres undefined) | 87 | 320 | – |
| O[C@H]1c2ccccc2C2NC1c1ccccc12 (some centres undefined) | 7750 | 2790 | – |
| CC12NC(c3ccccc31)[C@@H](O)c1ccccc12 (stereo in doubt; (+)120) [listing 1 of 2 here] | – | 250 | – |
| CC12NC(Cc3ccc(O)cc31)c1ccccc12 (centres undefined) | 18 | – | Kb [3]: 240 nM; Kb [4]: 510 nM |
| CC12NC(O)(Cc3ccccc31)c1ccccc12 (centres undefined) | 77 | 660 | – |
| CC12NC(Cc3ccc(SC(F)(F)F)cc31)c1ccccc12 (centres undefined) | 17000 | – | – |
| CC12NC(Cc3ccccc31)c1ccc(O)cc12 (centres undefined) | 23 | 130 | ED50 (Mus musculus [2]): 0.43 mg/kg |
| CN1C2Cc3ccccc3C1c1ccccc12 (centres undefined) | 12000 | – | – |
| CCOC(=O)C(O)[C@]12NC(Cc3ccccc31)c1ccccc12 (some centres undefined) | 390 | – | – |
| FCC12NC(Cc3ccccc31)c1ccccc12 (centres undefined) | 160 | 720 | ED50 (Mus musculus [2]): 2.55 mg/kg |
| OCC12NC(Cc3ccccc31)c1ccccc12 (centres undefined) | 350 | – | – |
| CC12NC(Cc3cc(O)ccc31)c1ccccc12 (centres undefined) | 277 | 510 | – |
| CC12NC(Cc3ccc(-c4ccccc4)cc31)c1ccccc12 (centres undefined) | 32 | 260 | ED50 (Mus musculus [2]): 7.76 mg/kg |
| CC12NC(Cc3ccccc31)c1cc(O)ccc12 (stereo in doubt; 106) | 49 | – | – |

| SMILES | Ki (Glutamate NMDA receptor) [nM] | Kb [1] [nM] | further results |
| --- | --- | --- | --- |
| CC12NC(c3ccccc31)[C@@H](O)c1ccccc12 (stereo in doubt; 120) [listing 2 of 2 here] | 210 | – | – |
| CC12NC(Cc3ccc(Br)cc31)c1ccccc12 (single isomer, unassigned; (-)) | 113 | – | – |
| CC12NC(Cc3ccc(CO)cc31)c1ccccc12 (centres undefined) | 137 | 270 | ED50 (Mus musculus [2]): 1.19 mg/kg |
| C[C@]12N[C@H](Cc3ccccc31)Cc1ccccc12 | 139 | 310 | – |
| CCOC(=O)CC12NC(O)(Cc3ccccc31)c1ccccc12 (centres undefined) | 3600 | – | – |
| CC12NC(Cc3ccc(Br)cc31)c1ccccc12 (single isomer, unassigned; (+)) [listing 2 of 2 here] | 6 | – | – |
| CC12c3ccccc3CC(c3ccccc31)N2O (centres undefined) | 19000 | 45600 | – |
| CC12NC(Cc3ccc(Cl)cc31)c1ccccc12 (stereo in doubt; 64) | – | 67 | – |
| CC12NC(Cc3ccc(Br)cc31)c1ccccc12 (stereo in doubt; 88) | 80 | – | ED50 (Mus musculus [2]): 1.25 mg/kg; ED50 (Mus musculus [5]): 1.42 mg/kg |
| CC12NC(Cc3ccc(N=[N+]=[N-])cc31)c1ccccc12 (centres undefined) | 140 | – | – |
| O[C@@H]1c2ccccc2C2NC1c1ccccc12 (some centres undefined) | 110000 | 9600 | – |
| CCC12NC(Cc3ccccc31)Cc1ccccc12 | 120 | 290 | – |
| CC12NC(c3ccccc31)[C@@H](F)c1ccccc12 (some centres undefined) | 11 | 230 | ED50 (Mus musculus [2]): 1.27 mg/kg |
| [O-][S+](CC12NC(Cc3ccccc31)c1ccccc12)c1ccccc1 (centres undefined) | > 160000 | – | – |
| CN1C2CCc3ccccc3C1(C)c1ccccc12 (centres undefined) | 8800 | – | – |
| NC(=O)CC12NC(Cl)(Cc3ccccc31)c1ccccc12 (centres undefined) | > 90000 | – | – |
| CC12NC(c3ccccc31)[C@@H](O)c1ccccc12 (stereo in doubt; (+)120) [listing 2 of 2 here] | 92 | – | ED50 (Mus musculus [2]): 0.35 mg/kg |
| OCCC12NC(Cc3ccccc31)c1ccccc12 (centres undefined) | 260 | – | – |
| COc1ccc2c(c1)C1(C)NC(C2)c2ccccc21 (centres undefined) | 46 | – | – |
| CC12NC(Cc3ccc(F)cc31)c1ccccc12 (centres undefined) | 30 | 380 | – |
| CC12NC(Cc3ccccc31)c1ccc(Cl)cc12 (stereo in doubt; 63) | 84 | – | – |
| COc1ccc2c(c1)C1(C)NC2Cc2ccccc21 (single isomer, unassigned; (+)) | 25 | – | – |
| CN1C2Cc3ccccc3C1(C)c1ccccc12 (centres undefined) | 610 | – | – |
